In ChEMBL document CHEMBL3525938, “Whole-body physiologically based pharmacokinetic model for nutlin-3a in mice after intravenous and oral administration” (Drug Metab Dispos, 2011):
pIC50: −log10 of the molar value.

How the values were obtained:
[1] = Ratio of drug level in blood to plasma in C57BL/6 mouse after 30 mins; assay type: ADME; conditions: blood and plasma
How it was run: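 Pooled heparinized whole blood from male C57BL/6 mice was spiked at 0.1, 1, 10 and 100 μM final, in triplicate, and incubated at 37°C for 30 min with mixing every 5 min. Whole blood was sampled, and plasma was obtained by centrifugation. Both were measured by LC-MS/MS, and the ratio was calculated from the whole-blood and plasma concentrations.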

[2] = Drug uptake in C57BL/6 mouse retina at 50 to 200 mg/kg, po as single dose measured at 2 hrs; assay type: ADME, organism-based; parameters: dose 50-200 mg/kg, route oral; conditions: in vivo
Intestine [3] = assay: Drug uptake in C57BL/6 mouse intestine at 10 mg/kg, iv as single dose measured at 24 hrs; assay type: ADME, organism-based; parameters: dose 10 mg/kg, route intravenous; conditions: in vivo
Muscle tissue [4] = assay: Drug uptake in C57BL/6 mouse muscle at 50 to 200 mg/kg, po as single dose measured at 2 hrs; assay type: ADME, organism-based; parameters: dose 50-200 mg/kg, route oral; conditions: in vivo
Spleen [5] = assay: Drug uptake in C57BL/6 mouse spleen at 50 to 200 mg/kg, po as single dose measured at 2 hrs; assay type: ADME, organism-based; parameters: dose 50-200 mg/kg, route oral; conditions: in vivo
How it was run: (§1)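 Adult C57BL/6 mice received a single bolus of 10 mg/kg by tail-vein iv injection or 100 or 200 mg/kg by oral gavage, with n = 5 per group and vehicle controls. Samples were taken at 0.5–48 h. Blood came by cardiac puncture under isoflurane, and tissues were dissected at the same time and frozen at −80°C. Tissues were homogenized in 5 mM ammonium formate, pH 7, and assayed by LC-ESI-MS/MS against matrix-matched standards.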

[6] = Drug uptake in C57BL/6 mouse adipose tissue at 50 to 200 mg/kg, po as single dose measured at 2 hrs; assay type: ADME, organism-based; parameters: dose 50-200 mg/kg, route oral; conditions: in vivo
[7] = Drug uptake in C57BL/6 mouse adipose tissue at 10 mg/kg, iv as single dose measured at 24 hrs; assay type: ADME, organism-based; parameters: dose 10 mg/kg, route intravenous; conditions: in vivo
[8] = Fraction unbound in C57BL/6 mouse plasma at 0.1 uM up to 24 hrs by equilibrium dialysis method; assay type: ADME, cell-free
How it was run: (§2)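 Equilibrium dialysis used male C57BL/6 plasma spiked with the drug against PBS across a 5-kDa membrane. The plate was rotated at 37°C under humidified 5% CO2 for 24 h, in triplicate. The plasma side was taken as bound and the PBS side as free, both measured by LC-MS/MS. Fraction unbound was calculated relative to total plasma concentration.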

[9] = Drug uptake in C57BL/6 mouse retina at 10 mg/kg, iv as single dose measured at 24 hrs; assay type: ADME, organism-based; parameters: dose 10 mg/kg, route intravenous; conditions: in vivo; how it was run: as §1
Bone marrow [10] = assay: Drug uptake in C57BL/6 mouse bone marrow at 50 to 200 mg/kg, po as single dose measured at 2 hrs; assay type: ADME, organism-based; parameters: dose 50-200 mg/kg, route oral; conditions: in vivo; how it was run: as §1
Plasma [11] = assay: Drug uptake in C57BL/6 mouse plasma at 10 mg/kg, iv as single dose measured at 24 hrs; assay type: ADME, organism-based; parameters: dose 10 mg/kg, route intravenous; conditions: in vivo
How it was run: (§3)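 Plasma came from two studies in C57BL/6 mice. Study 1: single iv dose of 10 mg/kg or oral dose of 100 or 200 mg/kg, n = 5, blood by cardiac puncture at 0.5–48 h. Study 2 (males): iv 10 or 20 mg/kg, oral 50 or 100 mg/kg, serial plasma to 24 h (iv) or 16 h (oral). Plasma was separated at 12,000g for 5 min at 4°C and measured by LC-ESI-MS/MS.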

[12] = Drug uptake in C57BL/6 mouse adrenal gland at 10 mg/kg, iv as single dose measured at 24 hrs; assay type: ADME, organism-based; parameters: dose 10 mg/kg, route intravenous; conditions: in vivo
Spleen [13] = assay: Drug uptake in C57BL/6 mouse spleen at 10 mg/kg, iv as single dose measured at 24 hrs; assay type: ADME, organism-based; parameters: dose 10 mg/kg, route intravenous; conditions: in vivo; how it was run: as §1
Liver [14] = assay: Drug uptake in C57BL/6 mouse liver at 10 mg/kg, iv as single dose measured at 24 hrs; assay type: ADME, organism-based; parameters: dose 10 mg/kg, route intravenous; conditions: in vivo; how it was run: as §1
[15] = Drug uptake in C57BL/6 mouse vitreous humor at 50 to 200 mg/kg, po as single dose measured at 2 hrs; assay type: ADME, organism-based; parameters: dose 50-200 mg/kg, route oral; conditions: in vivo
Lung [16] = assay: Drug uptake in C57BL/6 mouse lung at 10 mg/kg, iv as single dose measured at 24 hrs; assay type: ADME, organism-based; parameters: dose 10 mg/kg, route intravenous; conditions: in vivo
Muscle tissue [17] = assay: Drug uptake in C57BL/6 mouse muscle at 10 mg/kg, iv as single dose measured at 24 hrs; assay type: ADME, organism-based; parameters: dose 10 mg/kg, route intravenous; conditions: in vivo
[18] = Fraction unbound in C57BL/6 mouse plasma at 300 uM up to 24 hrs by equilibrium dialysis method; assay type: ADME, cell-free; how it was run: as §2
Plasma [19] = assay: Drug uptake in C57BL/6 mouse plasma at 50 to 200 mg/kg, po as single dose measured at 2 hrs; assay type: ADME, organism-based; parameters: dose 50-200 mg/kg, route oral; conditions: in vivo; how it was run: as §3
[20] = Drug uptake in C57BL/6 mouse adrenal gland at 50 to 200 mg/kg, po as single dose measured at 2 hrs; assay type: ADME, organism-based; parameters: dose 50-200 mg/kg, route oral; conditions: in vivo
Brain [21] = assay: Drug uptake in C57BL/6 mouse brain at 10 mg/kg, iv as single dose measured at 24 hrs; assay type: ADME, organism-based; parameters: dose 10 mg/kg, route intravenous; conditions: in vivo; how it was run: as §1
Lung [22] = assay: Drug uptake in C57BL/6 mouse lung at 50 to 200 mg/kg, po as single dose measured at 2 hrs; assay type: ADME, organism-based; parameters: dose 50-200 mg/kg, route oral; conditions: in vivo
[23] = Drug uptake in C57BL/6 mouse vitreous humor at 10 mg/kg, iv as single dose measured at 24 hrs; assay type: ADME, organism-based; parameters: dose 10 mg/kg, route intravenous; conditions: in vivo; how it was run: as §1
Bone marrow [24] = assay: Drug uptake in C57BL/6 mouse bone marrow at 10 mg/kg, iv as single dose measured at 24 hrs; assay type: ADME, organism-based; parameters: dose 10 mg/kg, route intravenous; conditions: in vivo; how it was run: as §1
[25] = Cytotoxicity against doxorubicin-resistant human UKF-NB-3 cells after 96 hrs by MTT assay; assay type: functional, cell-based; conditions: UKF-NB-3, 96 h
Liver [26] = assay: Drug uptake in C57BL/6 mouse liver at 50 to 200 mg/kg, po as single dose measured at 2 hrs; assay type: ADME, organism-based; parameters: dose 50-200 mg/kg, route oral; conditions: in vivo; how it was run: as §1
Intestine [27] = assay: Drug uptake in C57BL/6 mouse intestine at 50 to 200 mg/kg, po as single dose measured at 2 hrs; assay type: ADME, organism-based; parameters: dose 50-200 mg/kg, route oral; conditions: in vivo
Brain [28] = assay: Drug uptake in C57BL/6 mouse brain at 50 to 200 mg/kg, po as single dose measured at 2 hrs; assay type: ADME, organism-based; parameters: dose 50-200 mg/kg, route oral; conditions: in vivo; how it was run: as §1

For `COc1ccc(C2=N[C@@H](c3ccc(Cl)cc3)[C@@H](c3ccc(Cl)cc3)N2C(=O)N2CCNC(=O)C2)c(OC(C)C)c1` [NUTLIN-3], the blood plasma ratio at 0.5 h [1] was 0.7, the Drug uptake [2] was “Active” and the Drug uptake (Intestine [3]) was “Not Active”. For the same compound, the Drug uptake (Muscle tissue [4]) was “Active”, the Drug uptake (Spleen [5]) was “Active” and the Drug uptake [6] was “Active”. The Drug uptake [7] was “Not Active”, the fraction unbound at 24 h, 0.1 µM [8] was 0.007 and the Drug uptake [9] was “Not Active”. For the same compound, the Drug uptake (Bone marrow [10]) was “Not Active”, the Drug uptake (Plasma [11]) was “Not Active” and the Drug uptake [12] was “Not Active”. The Drug uptake (Spleen [13]) was “Not Active”, the Drug uptake (Liver [14]) was “Not Active” and the Drug uptake [15] was “Not Active”. The Drug uptake (Lung [16]) was “Not Active”, the Drug uptake (Muscle tissue [17]) was “Not Active” and the fraction unbound at 24 h, 300 µM [18] was 0.118. The Drug uptake (Plasma [19]) was “Active”, the Drug uptake [20] was “Active” and the Drug uptake (Brain [21]) was “Not Active”. For the same compound, the Drug uptake (Lung [22]) was “Active”, the Drug uptake [23] was “Not Active” and the Drug uptake (Bone marrow [24]) was “Not Active”. For the same compound, the pIC50 [25] was 5.25, the Drug uptake (Liver [26]) was “Active” and the Drug uptake (Intestine [27]) was “Active”. For the same compound, the Drug uptake (Brain [28]) was “Not Active”.
